Experimental data as given in ChEMBL document CHEMBL4513216, “Probing the Open Global Health Chemical Diversity Library for Multistage-Active Starting Points for Next-Generation Antimalarials” (ACS Infect Dis, 2020).

Assay: Toxicity liver stage against HepG2, at 10uM
Assay type: cell-based
Parameters: test concentration 10 uM, cell line HepG2-A16-CD81EGFP
Settings: human, HepG2-A16-CD81EGFP cells; read-out: INHIBITION
Summary of the method: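 Uninfected HepG2-A16-CD81EGFP cells, 3 × 10^3 per well, 1536-well, plated on prespotted compound at 10 μM final, parasite-free screening media added to match infected plates; puromycin 10 μM positive, DMSO 0.5% negative; run in parallel with 48 h PbLuc assay at 37 °C, 5% CO2; viability by CellTiter-Glo luminescence, normalized to controls.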

| SMILES | cytotoxicity at 10 µM |
| --- | --- |
| CCOc1ccc(NC(=O)N(CCN(C)C)C(C)c2ccncc2)cc1 (configuration not stated) | 5.42% |
| COc1ccc(-c2noc([C@@H](C)NC(=O)CC(C)C)c2C(=O)O)cc1 | 2.05% |
| CCc1cc(=O)[nH]c2nnc(SCC(=O)N3CCC(C)CC3)n12 | -5.43% |
| O=C(Cc1cc(-c2ccc3c(c2)OCO3)on1)NC1CCCC1 | -2.34% |
| Cc1nnsc1C(=O)NCC1CCN(c2ccccn2)CC1 | 11.9% |
| CCCS(=O)(=O)N1CCN(CC(F)(F)F)CC1 | -3.29% |
| COCC(C)NC(=O)c1nnn(-c2ccc(F)cc2)n1 (configuration not stated) | -20.6% |
| COCCO[C@@H]1CCN(c2cc(OC)ncn2)[C@H]1Cc1cnn(C)c1 | -142% |
| CN(C)C(=O)[C@@H]1C[C@@H]2CCN(C3CCOCC3)C[C@@H]2O1 | -7.56% |
| CCS(=O)(=O)Nc1ccn(Cc2ccc(F)cc2Cl)n1 | 3.18% |
| Cc1c(CN2Cc3nccn3CC2c2ccccc2)cnn1C (configuration not stated) | -1.13% |
| Cn1ccc(C(=O)N2CCCC2c2cc(CO)[nH]n2)n1 (configuration not stated) | 4.95% |
| Cc1c[nH]nc1C1CN(c2ncccn2)CCO1 (configuration not stated) | 4.37% |
| COCC(=O)NCCc1nc(N(C)C)ncc1-c1ccncc1 | -3.46% |
| Cc1cc(C)n(C2CCN(S(=O)(=O)N3CCOCC3)CC2)n1 | 3.88% |
| O=C(O)c1ccc(=O)n(CC(c2ccc(F)cc2)N2CCCCCC2)c1 (configuration not stated) | 1.31% |
| CNC(=O)C1(CCCc2ccccn2)CN(Cc2coc(C)n2)C1 | 8.62% |
| O=C(O)c1ccccc1-n1cnc(CN2CCCCCC2)c1 | -8.94% |
| CCCn1cc(C(=O)NCc2nnc(-c3ccc(C)nc3)o2)c(C)n1 | -0.277% |
| Cn1ccc(C(=O)N2CCCC(c3cc4cccnc4c(O)n3)C2)n1 (configuration not stated) | 4.53% |
| COc1ccc2[nH]cc(C(=O)N3C[C@@H](O)[C@H](NS(C)(=O)=O)C3)c2c1 | -9.26% |
| Cc1cccc(N2CCOC(C(=O)O)C2)c1 (configuration not stated) | -8.89% |
| CN(C)[C@@H]1CN(C(=O)c2ccc3ccccc3n2)C[C@H]1O | -22.5% |

| SMILES | cytotoxicity at 10 µM |
| --- | --- |
| CNc1cncc(C2CCCN2S(=O)(=O)c2cccc(F)c2)n1 (configuration not stated) | -15.3% |
| O=C(CN1CCCC1)N1CCCC(c2cc(=O)n3c(n2)CCCCC3)C1 (configuration not stated) | -13.7% |
| CN1CCN(c2ncc(-c3cnccn3)c([C@H]3CCCO3)n2)CC1 | -20% |
| Cc1cc2c(=O)n3c(nc2s1)CCN(C(=O)c1cn(C)nc1C)CC3 | -22.6% |
| CN(Cc1ccc(F)cc1)CC1(O)CCN(C(=O)c2ccccn2)C1 (configuration not stated) | -3% |
| O=C(Cn1cccnc1=O)NC(Cc1ccsc1)c1cccnc1 (configuration not stated) | -25.7% |
| O=C1NCc2ccccc2CC12CCCN(Cc1ccsc1)C2 (configuration not stated) | 11% |
| Cc1cnn(CC2CCN(CC(O)COc3ccccc3)CC2)c1 (configuration not stated) | -1.62% |
| CCc1cnc(CNC(=O)NC2CC(C)(C)OC2(C)C)s1 (configuration not stated) | 10.3% |
| CCCn1nc2c(cc1=O)CN(CC1CCCCO1)CC2 (configuration not stated) | 12.5% |
| CN(C)C(=O)c1ccc(-c2cscn2)cc1 | 1.53% |
| Cc1nc(CN2CCN(c3cncc(Cl)n3)CC2)no1 | 6.45% |
| Cc1ccc(NCc2ccc(C#N)cc2)cc1-n1cnnn1 | -0.657% |
| Cc1noc(C)c1Cc1nc(C2CC2)no1 | 5.42% |
| CN(Cc1ccc(F)c2cccnc12)C1CCS(=O)(=O)C1 (configuration not stated) | 5.93% |
| CCOc1ccc(Cl)c(C(=O)NC(C)C(N)=O)n1 (configuration not stated) | 7.53% |
| CC(C)N(C)S(=O)(=O)N(Cc1cccs1)Cc1cccs1 | -45.2% |
| Cc1ccc(C(=O)NS(=O)(=O)c2ccc3c(c2)OCCCO3)o1 | 2.91% |
| CN(Cc1c(F)cccc1Cl)C(=O)c1cnn(CCN2CCOCC2)c1 | -4.2% |
| COCCN(C)CC1CCCN1S(=O)(=O)Cc1ccccc1F (configuration not stated) | 6.84% |
| Cc1cc(C)c2cc(C(=O)N3CCNC(=O)C3)[nH]c2c1 | -13.1% |
| COc1ccc(CN(C)Cc2c(C)noc2C)c(Cl)c1OC | -1.22% |
| CCc1nc2n(n1)CC(NCc1cn(C)nc1-c1cccnc1)CC2 (configuration not stated) | -5.95% |

| SMILES | cytotoxicity at 10 µM |
| --- | --- |
| O=C(NCc1nncn1C1CC1)C1(c2ccc(F)cc2)CCCC1 | -1.89% |
| Cc1nn(C)c(Cl)c1C1CCCN1CC(=O)NC1CCCCC1 (configuration not stated) | 7.09% |
| COCCCS(=O)(=O)N1CCN(c2cccc(O)c2)CC1 | 4.42% |
| Cc1noc(C)c1CCC(=O)NC(C)c1nnc2n1CCCCC2 (configuration not stated) | -1.18% |
| COc1c(C2CCCN2C(=O)c2sccc2C#N)c(C)nn1C (configuration not stated) | 3.33% |
| O=C(CO)N1CCN(C(=O)c2coc3ccccc23)CC1 | 3.16% |
| CC(C)Nc1ncccc1C(=O)NCc1ncc[nH]1 | -7.9% |
| COc1ccc(F)c(NCC(C)(C)S(C)(=O)=O)c1 | -3.18% |
| Cc1ccc(C)c(NC(=O)Cn2nc(C)c(C#N)c2N)c1 | -4.57% |
| CCc1noc(CC)c1CC(=O)N1CCCC(N2CCCCC2)C1 (configuration not stated) | -15.3% |
| O=C1C(NCc2ccccc2O)CCN1Cc1ccccc1 (configuration not stated) | -9.11% |
| Cc1nc(CNC(C(=O)N2CCOCC2)C(C)C)no1 (configuration not stated) | 5.76% |
| CNS(=O)(=O)CC(=O)NC(C)Cc1ccc(-c2ccccc2)cc1 (configuration not stated) | 7.69% |
| Cc1cnn(C2CN(Cc3noc(C4CC4)n3)C2)c1 | 4.34% |
| Cc1cc(CN2CC[C@H]3OCC[C@@]3(C(=O)N3CCOCC3)C2)no1 | 7.93% |
| Cc1cccc(N2CC3(CCN(C(=O)NC(C)C)C3)CC2=O)c1 (configuration not stated) | -3.7% |
| Cc1ccc2c(c1)[C@@H](CC(=O)N(C)C)CCO2 | -3.78% |
| CC[C@H](C)[C@H](N)C(=O)N1CC(=O)c2sc(Nc3ccc(F)cc3)nc2C1 | -1.44% |
| CCOC(=O)c1n[nH]cc1CN1CCCC(N(C)Cc2ccccc2)C1 (configuration not stated) | -1.44% |
| CCCN(Cc1cccnc1)C(=O)C1CCNC1 (configuration not stated) | 8.97% |
| CN(Cc1ccon1)C(=O)CN1C(=O)OC(C)(C)C1=O | -108% |
| Cc1ccc2nc(C(=O)N3CC(c4cccnc4)C3)cn2c1 | -7.5% |
| Cc1cc(C)n(CC2(CNC(=O)C(c3ccccc3F)N(C)C)CC2)n1 (configuration not stated) | 1.64% |

| SMILES | cytotoxicity at 10 µM |
| --- | --- |
| Cc1cccc2[nH]c(C3CCCN(Cc4ccc(CO)o4)C3)nc12 (configuration not stated) | 9.83% |
| CC(Cc1cnccn1)NC(=O)COc1ccc(F)cc1F (configuration not stated) | -44.4% |
| COCCN(Cc1sccc1C)c1nc(C)nc2sccc12 | -131% |
| COc1ccc(-c2cccc(-c3ccn(CCN(C)C)n3)c2)nn1 | -1.39% |
| Fc1ccccc1C1(CNC2CCOC3(CCOCC3)C2)CCCC1 (configuration not stated) | -1.53% |
| CN1CCN(Cc2ccccc2Oc2ccc(C(N)=O)cn2)CC1 | -23.6% |
| CCO[C@H]1C[C@@H](O)C12CCN(C(=O)CCN1CCCC1=O)CC2 | 2.12% |
| Cc1cc(=O)[nH]c(NCCNC(=O)CN2CCCCCC2)n1 | 3.28% |
| O=C(COc1cccnc1)NCc1nncn1C1CCCCC1 | 3.46% |
| CCCOC(C)C(=O)NCc1cc2n(n1)CCCN(C1CCCCC1)C2 (configuration not stated) | 2.5% |
| Cc1cc(C(=O)N2C[C@@H](C(=O)O)[C@H](c3ccccc3C)C2)c(C)o1 | 16.8% |
| O=C(O)c1coc(COc2cccc(F)c2)n1 | 0.523% |
| O=C1CCC(=O)N1c1nn(Cc2cccc(F)c2)cc1Cl | -6.61% |
| COc1ccccc1CNc1cnn(CC(F)F)c1 | -5.41% |
| COc1ccc(CN(Cc2nc(C)no2)C2CCCCC2)cc1OC | -0.0185% |
| Cc1c(F)cc(C(=O)O)cc1S(=O)(=O)Nc1ccc(C#N)cc1 | -6.04% |
| CC(C)(C)c1cnc(CN2CCCCC2Cn2cccn2)o1 (configuration not stated) | -7.85% |
| COc1ccc(OC)c(C(=O)N2CCCCC2Cn2cccn2)c1 (configuration not stated) | -0.677% |
| Cc1noc(C)c1CN(C)CC(=O)N1CCc2sccc2C1 | -19.4% |
| CCCS(=O)(=O)NC(C)C(=O)NCc1ccnc(N2CCCC2)c1 (configuration not stated) | -13.6% |
| COc1ncccc1NC(=O)NC(C)c1nncn1C (configuration not stated) | -18.8% |
| CNC(=O)CCCNCc1c(C)nn(C)c1N(C)C | -8.18% |
| Cc1cc(C(=O)NCc2ccnc(N3CCN(C)CC3)c2)c(C)s1 | -10.7% |

| SMILES | cytotoxicity at 10 µM |
| --- | --- |
| CCC1CCCN(C(=O)Cc2csc(-c3ncccn3)n2)C1 (configuration not stated) | -5.15% |
| COc1ccc(OC)c(C(O)CN2CC(n3cccn3)C2)c1 (configuration not stated) | -8.42% |
| NC(=O)c1ccc(S(=O)(=O)NC2CCN(Cc3ccccc3)C2=O)cc1 (configuration not stated) | -9.96% |
| NC(=O)CN1CCCN(C(=O)Cc2ccc(F)c(Br)c2)CC1 | 0.361% |
| CCc1nccn1C1CCCN(C(=O)Cc2ccc(OC)c(F)c2)C1 (configuration not stated) | -3.59% |
| Cc1ccc(-c2nnc(CNCCn3cc(C)cn3)o2)cc1 | -12.1% |
| CC(=O)Nc1nc(CN2CCOC(Cn3cc(C)cn3)C2)cs1 (configuration not stated) | 11.3% |
| Cn1cnnc1C1CCCN(C(=O)Cc2ccc3c(c2)OCCO3)C1 (configuration not stated) | 0.626% |
| O=C(c1cccc2c1OCO2)N1CCCC1Cn1cccn1 (configuration not stated) | 3.46% |
| NCCC(=O)Nc1ccc(-c2ccccc2)cc1 | -1.81% |
| Cc1nc(CN2CCOCC3(CCN(c4cccnc4)CC3)C2)cs1 | -12.2% |
| COCC1c2c(cnn2CC2CCOCC2)CCN1Cc1ccoc1 (configuration not stated) | -20% |
| c1ccc(CN2CC[C@@H]3O[C@H](COCc4ccncc4)CC[C@@H]32)nc1 | 3.5% |
| O=C(c1ccncc1F)N1C[C@@H]2OCCN(CC3CC3)[C@@H]2C1 | -141% |
| Cc1ccc(C(=O)N2Cc3c(CN(C)C)nn(C)c3C2)cc1C | 1.77% |
| COCC1CC2(CCN(Cc3ccco3)CC2)CN1C(C)C (configuration not stated) | 0.0448% |
| COc1ccc(OC)c(CN2CCc3nc4ccsc4c(=O)n3CC2)c1 | 43.5% |
| Cc1nc(CN2CCO[C@H]3[C@@H](OCc4cccnc4)CC[C@@H]32)cs1 | -0.587% |
| O=C(c1ccncc1F)N1CC[C@@H]2OC(COCC3CC3)CC[C@@H]21 (some centres not stated) | -4.03% |
| CN(C)C(c1ccccn1)C1CCC(CNC(=O)C2CCCC2)CC1 (configuration not stated) | 10.5% |
